This is an account of results in ChEMBL document CHEMBL4513216, “Probing the Open Global Health Chemical Diversity Library for Multistage-Active Starting Points for Next-Generation Antimalarials” (ACS Infect Dis, 2020).

A short description of this data set: Toxicity liver stage against HepG2, at 10uM. The following applies: human, HepG2-A16-CD81EGFP cells; read-out: INHIBITION
The class given is cell-based. Details: test concentration 10 uM, cell line HepG2-A16-CD81EGFP. In a few lines: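 Uninfected HepG2-A16-CD81EGFP cells, 3 × 10^3 per well, 1536-well, plated on prespotted compound at 10 μM final, parasite-free screening media added to match infected plates; puromycin 10 μM positive, DMSO 0.5% negative; run in parallel with 48 h PbLuc assay at 37 °C, 5% CO2; viability by CellTiter-Glo luminescence, normalized to controls.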
For `Cc1nc(CN2C(=O)C[C@@H]3[C@@H]2CCN3Cc2cnn(C)c2)cs1`, the cytotoxicity at 10 µM was determined as 2.44%.

Turning to `CS(=O)(=O)NCC(=O)NC1CCCN(c2ccccn2)C1` (stereo not given), the cytotoxicity at 10 µM was 1.76%.

On to `CN(C)c1ccc(C(=O)Nc2cn[nH]c2)cc1`, for which the cytotoxicity at 10 µM is -0.279%. With `Cc1ncc(C(=O)N2CCC(N3C[C@@H](C)O[C@@H](C)C3)CC2)c(=O)[nH]1` the figure was 3.42%. `COCC(C)NC(=O)N(C)Cc1cc(C)on1` (stereo not given): the cytotoxicity at 10 µM turned out to be 6.27%.

As for `CC(NC(=O)c1coc(COc2cccc(F)c2)n1)c1nnc(N)s1` (stereo not given), the cytotoxicity at 10 µM was -144%.

Regarding `COc1ccc(OC)c(-n2nnnc2SCC2CCCCO2)c1` (stereo not given), the cytotoxicity at 10 µM came to 11.7%. For the compound `C[C@@H]1CN(c2nc3c(cc2C(N)=O)CCC3)C[C@@]1(O)C1CCC1`, the cytotoxicity at 10 µM is -3.98%. With `CCOc1ccc(C(=O)N2CCCC(c3nccn3C)C2)cc1OCC` (stereo not given) the figure was -6.77%; with `COc1ccc(OC)c(C(=O)N(C)Cc2ncc(C)c(OC)c2C)c1`, -4.3%.

Consider `CN(C)Cc1nc(-n2cnc(C(=O)NCC3CC3)c2)n2ccccc12`, for which the cytotoxicity at 10 µM amounted to 1.55%.

Consider `Cc1nn(C)c(C)c1CN1CCCC1c1nccc(CN(C)C)n1` (stereo not given), for which the cytotoxicity at 10 µM is -28.1%. With `CCNc1ccnc(NCC2CNCCO2)n1` (stereo not given) the figure was 3.71%; with `CCc1nccn1C1CCCN(C(=O)c2ccc(C(N)=O)cn2)C1` (stereo not given), 1.89%.

Consider `Cc1nc2n(n1)CC(Nc1ccnc(-c3ccccc3)n1)CC2` (stereo not given), for which the cytotoxicity at 10 µM is 3.43%. With `COCC(=O)N(C)Cc1ccc(Cl)c(Cl)c1` the figure was -5.13%. Consider `CC(=O)c1ccc(C(=O)N2CCC(c3cc(O)nc(C)n3)CC2)s1`, for which the cytotoxicity at 10 µM is 1.3%. With `CCOc1ccc(NC(=O)N(C)Cc2cnn(C)c2)c(C)c1` the figure was -9.63%; with `Cc1ccc(CN(c2cc(C)nc3nc(C(F)(F)F)nn23)C2CC2)cc1`, -4.12%. With `CCc1nc(CN2CCCN(C(=O)c3cccn3C)CC2)cs1` the figure was 3.41%; with `COc1c(NS(=O)(=O)c2ccc(F)c(C)c2)c(C)nn1C`, -6.33%; with `Cc1cccc(=O)n1CCCNc1nc(N(C)C)nc2c1CCNC2`, -0.545%.

Take `CCc1ccc(C(=O)O)cc1S(=O)(=O)Nc1ccc(=O)n(C)c1`: the cytotoxicity at 10 µM came to 11.7%.

Take `CCNc1ncc(C(=O)N2CCc3c(nc(C)nc3N(C)C)C2)cn1`: the cytotoxicity at 10 µM was -3.28%.

`NS(=O)(=O)c1cnc(NCC2(c3ccccc3)CCC2)s1`: the cytotoxicity at 10 µM was -4.88%.

Consider `COc1cccc(COC(C)C(=O)NCc2nnc3n2CCC3)c1` (stereo not given), for which the cytotoxicity at 10 µM stood at 8.67%. With `O=C(C1CCOCC1)N1CCC2(CC1)CC(Oc1ccccc1)CO2` (stereo not given) the figure was -17.3%; with `O=C(CCc1nccs1)N1CCN(c2ccc(Cl)cn2)CC1`, 0.665%. With `CC(NC1(CNC(=O)C(C)(C)C#N)CCOCC1)c1ccccc1` (stereo not given) the figure was 7.35%; with `CC(=O)NCCn1ccc(-c2ccccn2)n1`, 7.38%; with `CC(=O)N1CCC(CSCc2ccco2)CC1`, 9.77%. With `CCc1cc(CN2CCC(CCC(=O)Nc3ccccc3Cl)CC2)on1` the figure was 5.27%. Take `CN1CCc2c(c(COc3cncnc3)nn2CC2CC2)C1`: the cytotoxicity at 10 µM was 8.61%. Regarding `COCc1nc(N(C)C)ncc1C(=O)Nc1ccc(Cl)cc1`, the cytotoxicity at 10 µM amounted to 0.474%. With `Cc1cc2ccccc2n1CCC(=O)NCCS(C)(=O)=O` the figure was -5.79%; with `Cc1nn(C)c(N(C)C)c1CNCc1ccc(C(=O)N(C)C)cc1`, -9.55%; with `CCc1nc(CCNC(=O)C2CCOC2)sc1C` (stereo not given), -20.4%. With `CN(CC1CC1)C(=O)CN1CCCC1c1cnn(C)c1` (stereo not given) the figure was 2.01%. With `Cc1cc(CNC2(c3ccccc3)CCCCC2)on1` the figure was 0.643%. As to `O=C(CCCc1nc2ccccc2[nH]1)N1CCCC(n2cccn2)C1` (stereo not given), the cytotoxicity at 10 µM was -0.704%. On to `CC(C)(O)CSCCNC(=O)c1ccc(F)cc1Cl`, for which the cytotoxicity at 10 µM was -10.9%.

With `Cc1nc2ccc(C(=O)N3C[C@@H](O)[C@H](N4CCOCC4)C3)cc2[nH]1`, the cytotoxicity at 10 µM is -5.81%. As for `CN(C)CCOCC1CN(C(=O)c2cccn2C)Cc2ccnn2C1` (stereo not given), the cytotoxicity at 10 µM came to 13.5%. With `CCN1CCC(N2C[C@H]3OC(=O)N(CCc4cccc(Cl)c4)[C@H]3C2)CC1` the figure was -5.4%; with `OC1(CN2CCOC(Cn3cncn3)C2)CCCCC1` (stereo not given), 9.87%; with `CCc1ncc(C(=O)N2CC[C@H]3CC[C@@H](C2)N3C)cn1`, -7.09%. With `CCS(=O)(=O)N1CCC2(CN(c3cccc(F)c3)C(=O)CN2C)C1` (stereo not given) the figure was -74.4%; with `Cc1ncsc1CN1C[C@@H]2COC[C@]2(C(=O)NC2CC(F)(F)C2)C1`, -103%. With `Cn1c(Cl)cnc1CN1CCCC1c1ccc2c(c1)OCCO2` (stereo not given) the figure was -1.29%; with `Cc1nccnc1N1Cc2cnc(CC(C)C)nc2C1`, 1.81%; with `Cc1cccc(CN2CCN(C(=O)N(C)C)[C@@H]3CS(=O)(=O)C[C@@H]32)n1`, 0.00559%. Regarding `CCNC(=O)N1CCC2(C1)c1ccccc1S(=O)(=O)N2CCOC` (stereo not given), the cytotoxicity at 10 µM is -151%. For `CC(=O)N1CC[C@H]2[C@H](C[C@@H](Cn3cncn3)N2c2nccs2)C1`, the cytotoxicity at 10 µM is -140%. With `O=C(NCCN1CCOCC1)Nc1cnc2cc(Cl)ccc2c1O` the figure was -24%; with `Cc1c[nH]c(CN2CCN(C)C3(CCC(=O)N(CC4CC4)CC3)C2)n1` (stereo not given), -5.54%; with `Cc1cc(C(=O)N2CCCC2c2c(C)nn(C)c2C)no1` (stereo not given), -2.57%. With `Cc1cccc(C(=O)Nc2ccc(OC3CCOCC3)c(C)c2)n1` the figure was -8.99%; with `Cn1cc(N2CCCC(Nc3ccc4c(c3)NC(=O)CC4)C2=O)cn1` (stereo not given), -1.61%. With `CS(=O)(=O)c1cc(Cl)cnc1C1CCN(C(=O)C2CCCO2)CC1` (stereo not given) the figure was 4.38%; with `O=C1CO[C@H]2CN(Cc3cccc4[nH]ccc34)C[C@@H]2N1C1CCOCC1`, -17.3%; with `CNc1cc(C)nc(N2CCC3(CC2)[C@H](O)C[C@@H]3OCCO)n1`, -1.82%. `CC(C)(C)n1ncc2c1NC(=O)CC2c1ccc(C(=O)O)cc1` (stereo not given): the cytotoxicity at 10 µM was found to be 2.08%.

In the case of `CC(C)C1CN(c2cnccn2)CCC(=O)N1Cc1ccc(F)cc1` (stereo not given), the cytotoxicity at 10 µM was found to be 3.67%. With `CCc1ncncc1C(=O)NCCN1CCC(C)CC1` the figure was -15.6%. Consider `Cc1cc(NC(=O)C(C)Oc2ccc3c(c2)OCO3)no1` (stereo not given), for which the cytotoxicity at 10 µM was -5.08%. For the compound `COc1nc2ccccc2cc1C1CC(=O)Nc2n[nH]c(C3CCC3)c21` (stereo not given), the cytotoxicity at 10 µM was -13.5%.

In the case of `COc1cccc(O)c1CN1CCCC(Nc2cccc(F)c2)C1` (stereo not given), the cytotoxicity at 10 µM was -4.47%. With `O=C(c1ccnnc1)N1CCN2C[C@H](OCc3cccnc3)C[C@H]2C1` the figure was -72.4%; with `CN1CCCc2ccc(S(=O)(=O)NC(=O)C3CC=CC3)cc21`, 2.84%; with `OCCOc1ccc(NCc2cc(F)cc3cccnc23)cn1`, -4.46%. With `CC(C)(C)OC(=O)N1CCC(NC2CC2)CC1` the figure was -5.64%.

Turning to `N#Cc1c(F)cccc1Nc1cnn(CC(=O)N2CCOCC2)c1`, the cytotoxicity at 10 µM is 2.2%. In the case of `CCc1nc2c(s1)C(N(C)C(=O)c1cc[nH]n1)CCC2` (stereo not given), the cytotoxicity at 10 µM is 7.76%. With `CN(C)C(=O)CN1CCC2(CCCN(Cc3cccnc3)C2)C1=O` (stereo not given) the figure was -103%; with `CCN(C)C[C@@H]1CN(Cc2cccc(Cl)c2)C[C@@H]1CO`, 2.45%. With `CSc1ccc(C(CNC(C)=O)N2CCc3sccc3C2)cc1` (stereo not given) the figure was 6.84%; with `COc1cc(C(=O)NS(=O)(=O)c2cc(Cl)sc2Cl)ccc1OC(F)F`, -13.9%; with `CN(C[C@@H]1CCC[C@@H]2CN(c3ncccn3)C[C@@H]21)C1CC1`, 5.18%. With `COCC(O)CN(C)c1ccnc2cc(F)ccc12` (stereo not given) the figure was -2.63%; with `COCC[C@]1(O)CCN(C(=O)CCn2c(C)cccc2=O)C[C@H]1C`, 3.28%. As for `Cc1oc(-c2ccc(F)cc2F)nc1CN1C[C@@H](C)O[C@@H](C)C1`, the cytotoxicity at 10 µM is -39.9%. With `CS(=O)(=O)CCC(=O)N1CCC2(CCCN(C3CCOCC3)C2=O)C1` (stereo not given) the figure was -7.64%; with `Fc1cnc(N2CCCC3(CCN(Cc4cccs4)C3)C2)nc1` (stereo not given), -71.1%. With `Cc1cccc(-n2cc(CNc3ncnc4c3CCNCC4)cn2)c1` the figure was 3.96%; with `CN1CCC(N(Cc2ccco2)S(=O)(=O)c2ccc(Br)cc2Cl)CC1`, -12.8%; with `COCCN1CCOCC2(C1)CN(C(=O)c1conc1C)CCO2` (stereo not given), 7.1%. `CCN1CCCC12CCN(C(=O)c1ccsc1)CC2`: the cytotoxicity at 10 µM is -152%. With `O=c1cc(N2CCCC2)cnn1Cc1noc(C2CCCO2)n1` (stereo not given) the figure was -59.8%.

Take `CC(C)c1nncn1CCNC(=O)c1c(O)cc(F)cc1F`: the cytotoxicity at 10 µM is -1.99%. With `COc1cccc([C@@H]2CCN(Cc3ccc4ccccc4n3)C[C@H]2O)c1` the figure was -16.5%. With `N#Cc1c(F)cccc1N1CCC(C(=O)Nc2nccs2)CC1`, the cytotoxicity at 10 µM turned out to be 0.329%. Take `Cc1ccc(N2CCN(C(=O)CCc3n[nH]c(C)n3)CC2=O)cc1`: the cytotoxicity at 10 µM was -4.06%. With `Cc1ccnc(OC[C@@]23CCO[C@@H]2CCN(c2ncccn2)C3)n1` the figure was 4.86%; with `O=C(CCc1nnc(-c2ccccc2)o1)N1CCCC1c1ccccn1` (stereo not given), -5.82%; with `CC(C)n1ccnc1CN1CCCN(C(=O)c2cnn(C)c2)CC1`, -22.4%.
